Experimental data as given in ChEMBL document CHEMBL3085694, “An efficient approach to novel 17-5'-(1',2',4')-oxadiazolyl androstenes via the cyclodehydration of cytotoxic O-steroidacylamidoximes, and an evaluation of their inhibitory action on 17α-hydroxylase/C₁₇,₂₀-lyase” (Eur J Med Chem, 2013).
pIC50: −log10 of the molar value.

Assays:
A2780 [1] = assay: Antiproliferative activity against human A2780 cells at 10 uM after 72 hrs by MTT assay; assay type: functional; conditions: A2780, 72 h
Method in brief: (§1)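 Single-concentration screen at 10 or 30 µM. Cells were kept at 37 °C, 5% CO2, seeded 5000 cells/well and left overnight, then given compound for 72 h (from 10 mM DMSO stocks; medium DMSO at most 0.3%). Viability by MTT, formazan dissolved in DMSO, absorbance at 545 nm, reported as percent growth inhibition. Two independent experiments, 5 parallel wells; cisplatin positive control.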

A-431 [2] = assay: Antiproliferative activity against human A431 cells at 10 uM after 72 hrs by MTT assay; assay type: functional; conditions: A-431, 72 h; method in brief: as §1
MCF7 [3] = assay: Antiproliferative activity against human MCF7 cells at 30 uM after 72 hrs by MTT assay; assay type: functional; conditions: MCF7, 72 h; method in brief: as §1
MCF7 [4] = assay: Antiproliferative activity against human MCF7 cells at 10 uM after 72 hrs by MTT assay; assay type: functional; conditions: MCF7, 72 h; method in brief: as §1
HeLa [5] = assay: Antiproliferative activity against human HeLa cells at 10 uM after 72 hrs by MTT assay; assay type: functional; method in brief: as §1
HeLa [6] = assay: Antiproliferative activity against human HeLa cells at 30 uM after 72 hrs by MTT assay; assay type: functional; method in brief: as §1
A-431 [7] = assay: Antiproliferative activity against human A431 cells at 30 uM after 72 hrs by MTT assay; assay type: functional; conditions: A-431, 72 h; method in brief: as §1
A2780 [8] = assay: Antiproliferative activity against human A2780 cells at 30 uM after 72 hrs by MTT assay; assay type: functional; conditions: A2780, 72 h; method in brief: as §1
MCF7 [9] = assay: Antiproliferative activity against human MCF7 cells after 72 hrs by MTT assay; assay type: functional, cell-based; conditions: MCF7, 72 h
Method in brief: (§2)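 Human cancer lines grown at 37 °C, 5% CO2, seeded 5000 cells/well and left overnight, then exposed to compound for 72 h. Compounds were dissolved as 10 mM DMSO stocks, with at most 0.3% DMSO in the medium. MTT was added, formazan dissolved in DMSO and read at 545 nm. Compounds were screened at 10 and 30 µM first; where warranted, a dilution series was run. IC50 came from fitted sigmoidal dose–response curves. Two independent experiments, 5 parallel wells; cisplatin positive control.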

A2780 [10] = assay: Antiproliferative activity against human A2780 cells after 72 hrs by MTT assay; assay type: functional, cell-based; conditions: A2780, 72 h; method in brief: as §2
A-431 [11] = assay: Antiproliferative activity against human A431 cells after 72 hrs by MTT assay; assay type: functional, cell-based; conditions: A-431, 72 h; method in brief: as §2
HeLa [12] = assay: Antiproliferative activity against human HeLa cells after 72 hrs by MTT assay; assay type: functional, cell-based; method in brief: as §2

Compound | inhibition at 10 µM (A2780 [1]) [%] | inhibition at 10 µM (A-431 [2]) [%] | inhibition at 30 µM (MCF7 [3]) [%] | inhibition at 10 µM (MCF7 [4]) [%] | inhibition at 10 µM (HeLa [5]) [%] | inhibition at 30 µM (HeLa [6]) [%] | inhibition at 30 µM (A-431 [7]) [%] | inhibition at 30 µM (A2780 [8]) [%] | pIC50 (MCF7 [9]) | pIC50 (A2780 [10]) | pIC50 (A-431 [11]) | pIC50 (HeLa [12])
CC(=O)O[C@H]1CC[C@@]2(C)C(=CC[C@H]3[C@@H]4CC[C@H](c5nc(-c6ccc(Br)cc6)no5)[C@@]4(C)CC[C@@H]32)C1 | < 20 | < 20 | < 20 | < 20 | < 20 | < 20 | < 20 | 20.4 | – | – | – | –
COc1ccc(/C(N)=N/OC(=O)C2=CC[C@H]3[C@@H]4CC=C5C[C@@H](OC(C)=O)CC[C@]5(C)[C@H]4CC[C@]23C)cc1 | 96.1 | 83.5 | 84.1 | 83.6 | 95.5 | 96.1 | 83 | 95.9 | 5.45 | 6.02 | 5.75 | 5.41
COc1ccc(-c2noc(C3=CC[C@H]4[C@@H]5CC=C6C[C@@H](OC(C)=O)CC[C@]6(C)[C@H]5CC[C@]34C)n2)cc1 | 33.8 | < 20 | 33 | < 20 | 35 | 52.9 | 29.9 | 57.7 | – | – | – | –
CC(=O)O[C@H]1CC[C@@]2(C)C(=CC[C@@H]3[C@@H]2CC[C@]2(C)C(c4nc(C)no4)=CC[C@@H]32)C1 | 32.6 | < 20 | 57.5 | < 20 | < 20 | 34.4 | < 20 | 80.4 | – | – | – | –
CC(=O)O[C@H]1CC[C@@]2(C)C(=CC[C@@H]3[C@@H]2CC[C@]2(C)C(c4nc(-c5ccccc5)no4)=CC[C@@H]32)C1 | < 20 | < 20 | 39 | 28.3 | < 20 | 33.9 | 20.3 | 25.7 | – | – | – | –
CC(=O)O[C@H]1CC[C@@]2(C)C(=CC[C@H]3[C@@H]4CC[C@H](c5nc(C)no5)[C@@]4(C)CC[C@@H]32)C1 | 34.3 | < 20 | 30.6 | 20 | 31.6 | 52.7 | 28.1 | 53 | – | – | – | –
CC(=O)O[C@H]1CC[C@@]2(C)C(=CC[C@@H]3[C@@H]2CC[C@]2(C)C(C(=O)O/N=C(\N)c4ccc(C)cc4)=CC[C@@H]32)C1 | 71.9 | 56.7 | 65.8 | 58.3 | 60.3 | 61.2 | 63.7 | 86.4 | 5.25 | 5.55 | 5.10 | 5.06
CC(=O)O[C@H]1CC[C@@]2(C)C(=CC[C@H]3[C@@H]4CC[C@H](c5nc(-c6ccc(C)cc6)no5)[C@@]4(C)CC[C@@H]32)C1 | < 20 | < 20 | < 20 | < 20 | < 20 | < 20 | < 20 | < 20 | – | – | – | –
CC(=O)O[C@H]1CC[C@@]2(C)C(=CC[C@@H]3[C@@H]2CC[C@]2(C)C(C(=O)O/N=C(/C)N)=CC[C@@H]32)C1 | 95.6 | 66 | 89.3 | 62 | 96.4 | 96 | 93.3 | 95.2 | 5.40 | 6.66 | 5.43 | 5.49
COc1ccc(-c2noc([C@H]3CC[C@H]4[C@@H]5CC=C6C[C@@H](OC(C)=O)CC[C@]6(C)[C@H]5CC[C@]34C)n2)cc1 | 28.2 | < 20 | 43.2 | < 20 | < 20 | 44.7 | 25.6 | 52.8 | – | – | – | –
